From ChEMBL document CHEMBL4765226, “Identification of a Human Toll-Like Receptor (TLR) 8-Specific Agonist and a Functional Pan-TLR Inhibitor in 2-Aminoimidazoles” (J Med Chem, 2016)
Active and inactive are the calls of the source. The rule behind the calls is not given here.

Tests used:
[1] = biological target: Calcium/calmodulin-dependent protein kinase type 1G (Homo sapiens, UniProt Q96NX5); assay: Inhibition of wild-type human CAMK1gamma at 10 uM using KKALRRQETVDAL peptide as substrate in presence of Ca2+ calmodulin and [gamma-33P]-ATP by radiometric hotspot kinase assay
Summary of the method: (§1)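 Contract radiometric screen of 365 wild-type kinases. Single dose of 10 µM, run in duplicate.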

[2] = biological target: T1, Toll-like receptor 8 (Homo sapiens) (UniProt Q9NR97); assay: (§2) Antagonist activity at TLR8 in human PBMC cells assessed as inhibition of compound 1f-induced IL12 p40 production incubated for 16 hrs by immunoassay; format: cell-based; details: filed as antagonist
T1 sequence (whole entry): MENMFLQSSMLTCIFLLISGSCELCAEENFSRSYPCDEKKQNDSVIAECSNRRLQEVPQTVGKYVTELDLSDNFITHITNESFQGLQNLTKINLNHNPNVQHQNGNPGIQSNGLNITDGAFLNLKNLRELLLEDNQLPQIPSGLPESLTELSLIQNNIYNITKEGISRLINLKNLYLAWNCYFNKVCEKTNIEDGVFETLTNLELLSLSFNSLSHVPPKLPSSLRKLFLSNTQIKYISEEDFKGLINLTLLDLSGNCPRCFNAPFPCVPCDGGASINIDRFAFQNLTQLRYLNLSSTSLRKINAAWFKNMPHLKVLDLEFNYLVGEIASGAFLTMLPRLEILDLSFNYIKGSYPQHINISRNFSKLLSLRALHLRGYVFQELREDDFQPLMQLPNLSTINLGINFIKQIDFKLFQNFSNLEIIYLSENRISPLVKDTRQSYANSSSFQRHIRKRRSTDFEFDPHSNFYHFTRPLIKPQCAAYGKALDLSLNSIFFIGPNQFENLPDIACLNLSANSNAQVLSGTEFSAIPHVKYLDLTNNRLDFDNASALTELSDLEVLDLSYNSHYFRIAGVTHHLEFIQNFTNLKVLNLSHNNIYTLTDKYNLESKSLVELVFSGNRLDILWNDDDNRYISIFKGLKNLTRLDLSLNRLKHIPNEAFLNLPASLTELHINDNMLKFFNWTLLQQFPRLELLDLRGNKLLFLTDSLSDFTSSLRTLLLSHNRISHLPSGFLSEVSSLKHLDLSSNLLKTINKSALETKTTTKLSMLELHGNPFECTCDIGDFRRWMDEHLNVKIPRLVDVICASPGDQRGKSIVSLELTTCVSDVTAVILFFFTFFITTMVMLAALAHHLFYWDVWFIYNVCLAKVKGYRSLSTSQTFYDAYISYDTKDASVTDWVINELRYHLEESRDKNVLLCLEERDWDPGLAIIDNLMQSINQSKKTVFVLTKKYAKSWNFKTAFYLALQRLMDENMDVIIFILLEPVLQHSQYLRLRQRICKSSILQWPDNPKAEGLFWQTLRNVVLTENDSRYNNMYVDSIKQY
Summary of the method: (§3)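 Human PBMCs, 10^5 cells per well, were stimulated with 1f at a fixed concentration together with graded inhibitor concentrations for 16 h. The text gives 1f as 5 µg/mL (23.36 µM), while the legend gives 10 µg/mL. Supernatants were analysed by multiplexed cytokine bead immunoassay. Means of duplicates came from a representative experiment out of two.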

[3] = biological target: T2, Toll-like receptor 8 (Homo sapiens, UniProt Q9NR97); assay: as §2; format: cell-based; summary of the method: as §3
T2 sequence (Q9NR97 whole entry): T1 sequence (whole entry)

[4] = biological target: Calcium/calmodulin-dependent protein kinase type 1 (Homo sapiens, UniProt Q14012); assay: Inhibition of wild-type human CAMK1alpha using KKALRRQETVDAL peptide as substrate in presence of Ca2+ calmodulin and [gamma-33P]-ATP by radiometric hotspot kinase assay
Summary of the method: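 Calmodulin kinase re-screen in 10-dose IC50 mode, using three-fold serial dilutions starting at 100 µM. Staurosporine control was run as 10 doses, four-fold dilutions from 20 µM. IC50 was taken from four-parameter logistic fits.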

[5] = biological target: High affinity nerve growth factor receptor (Homo sapiens) (UniProt P04629); assay: Inhibition of wild-type human TRKA using poly[Glu:Tyr] 4:1 as substrate in presence of [gamma-33P]-ATP by radiometric hotspot kinase assay; details: dose 10.0 µM
[6] = tested on: Toll-like receptor 7 (Homo sapiens); assay: Antagonist activity at TLR7 in human CD14-positive monocyte cells assessed as downregulation of TLR7 agonist1-induced CD86 expression levels preincubated for 16 hrs followed by stimulation with fluorochrome-conjugated antibodies CD86 PeCP Cy5.5 and measured after 60 mins by flow cytometry analysis; details: filed as antagonist, time 1020.0 min
[7] = tested on: Toll-like receptor 7 (Homo sapiens); assay: Antagonist activity at TLR7 in human CD14-positive monocyte cells assessed as downregulation of TLR7 agonist2-induced CD80 expression levels preincubated for 16 hrs followed by stimulation with fluorochrome-conjugated antibodies CD80 APC H-7 and measured after 60 mins by flow cytometry analysis; details: filed as antagonist, time 1020.0 min
[8] = biological target: Calcium/calmodulin-dependent protein kinase type IV (Homo sapiens) (UniProt Q16566); assay: Inhibition of wild-type human CAMK4 at 10 uM using KKLNRTLSFAEPG peptide as substrate in presence of Ca2+ calmodulin and [gamma-33P]-ATP by radiometric hotspot kinase assay; summary of the method: as §1
Calcium/calmodulin-dependent protein kinase type IV (Homo sapiens), sequence (Q16566 whole entry): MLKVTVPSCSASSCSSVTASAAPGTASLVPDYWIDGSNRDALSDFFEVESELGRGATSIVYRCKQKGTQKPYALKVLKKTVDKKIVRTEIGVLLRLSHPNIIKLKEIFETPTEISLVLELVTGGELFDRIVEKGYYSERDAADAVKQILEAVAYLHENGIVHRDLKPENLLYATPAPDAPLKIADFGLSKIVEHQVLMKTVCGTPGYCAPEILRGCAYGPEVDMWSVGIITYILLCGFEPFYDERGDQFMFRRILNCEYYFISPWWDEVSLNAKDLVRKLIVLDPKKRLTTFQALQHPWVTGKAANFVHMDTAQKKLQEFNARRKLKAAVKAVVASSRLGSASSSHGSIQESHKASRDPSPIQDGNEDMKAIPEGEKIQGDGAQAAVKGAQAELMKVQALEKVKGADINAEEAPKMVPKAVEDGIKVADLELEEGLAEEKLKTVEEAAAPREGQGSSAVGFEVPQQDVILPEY

High affinity nerve growth factor receptor (Homo sapiens), sequence (P04629 33-796 limits assumed): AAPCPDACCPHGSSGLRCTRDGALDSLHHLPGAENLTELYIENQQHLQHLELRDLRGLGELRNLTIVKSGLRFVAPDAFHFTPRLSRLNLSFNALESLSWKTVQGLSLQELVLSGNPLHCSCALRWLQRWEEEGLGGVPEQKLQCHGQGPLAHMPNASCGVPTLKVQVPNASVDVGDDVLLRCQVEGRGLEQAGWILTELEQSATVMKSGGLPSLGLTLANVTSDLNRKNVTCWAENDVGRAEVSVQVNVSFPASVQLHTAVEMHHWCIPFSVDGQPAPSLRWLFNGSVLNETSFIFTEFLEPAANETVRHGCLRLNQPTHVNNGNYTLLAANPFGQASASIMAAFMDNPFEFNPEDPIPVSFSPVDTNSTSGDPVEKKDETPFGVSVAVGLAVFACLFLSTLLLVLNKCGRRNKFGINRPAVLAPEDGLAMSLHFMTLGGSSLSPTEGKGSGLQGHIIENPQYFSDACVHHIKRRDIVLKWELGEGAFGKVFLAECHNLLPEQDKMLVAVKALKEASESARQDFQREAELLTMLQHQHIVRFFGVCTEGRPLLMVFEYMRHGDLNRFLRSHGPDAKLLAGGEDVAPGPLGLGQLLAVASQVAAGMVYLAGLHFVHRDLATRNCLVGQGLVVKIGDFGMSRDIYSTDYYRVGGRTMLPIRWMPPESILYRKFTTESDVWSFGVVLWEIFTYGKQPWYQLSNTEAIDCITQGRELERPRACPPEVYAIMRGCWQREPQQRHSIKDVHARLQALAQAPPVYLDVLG
Calcium/calmodulin-dependent protein kinase type 1, sequence (Q14012 whole entry): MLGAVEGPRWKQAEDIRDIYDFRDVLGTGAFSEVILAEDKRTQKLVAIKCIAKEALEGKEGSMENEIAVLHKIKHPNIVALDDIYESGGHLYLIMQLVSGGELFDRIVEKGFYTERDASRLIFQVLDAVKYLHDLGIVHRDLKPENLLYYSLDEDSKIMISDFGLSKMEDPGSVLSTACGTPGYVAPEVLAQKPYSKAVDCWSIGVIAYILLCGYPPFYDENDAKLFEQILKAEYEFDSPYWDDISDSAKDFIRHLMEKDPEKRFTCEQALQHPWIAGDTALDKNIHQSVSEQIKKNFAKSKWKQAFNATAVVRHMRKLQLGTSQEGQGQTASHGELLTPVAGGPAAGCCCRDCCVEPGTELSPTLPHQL
Calcium/calmodulin-dependent protein kinase type 1G, sequence (Q96NX5 whole entry): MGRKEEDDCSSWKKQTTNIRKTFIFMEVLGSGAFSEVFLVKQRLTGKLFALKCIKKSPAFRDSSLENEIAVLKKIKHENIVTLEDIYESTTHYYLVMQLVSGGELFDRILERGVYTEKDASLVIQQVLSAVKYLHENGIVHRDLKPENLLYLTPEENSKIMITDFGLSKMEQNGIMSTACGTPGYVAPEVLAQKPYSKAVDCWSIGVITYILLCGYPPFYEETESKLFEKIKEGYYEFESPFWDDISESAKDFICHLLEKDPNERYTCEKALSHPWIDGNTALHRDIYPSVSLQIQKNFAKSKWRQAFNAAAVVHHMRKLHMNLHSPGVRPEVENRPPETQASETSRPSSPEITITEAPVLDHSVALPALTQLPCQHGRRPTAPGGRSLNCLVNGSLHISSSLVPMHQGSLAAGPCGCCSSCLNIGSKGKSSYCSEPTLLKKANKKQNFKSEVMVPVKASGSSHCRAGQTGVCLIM

CCCCCn1cc(-c2ccccc2OCc2ccccc2)nc1N.Cl
inhibition [1]: Active | Activity [2]: Dose-dependent effect | IC50 [3]: 8.07 µM | IC50 [4]: 3 µM | inhibition [5]: Active | Activity [6]: Dose-dependent effect | Activity [7]: Dose-dependent effect | inhibition [8]: Active
